High-throughput results deposited in PubChem by Sanford-Burnham Center for Chemical Genomics.
UBC13 inh: blocks human UBC13 polyubiquitin chain formation; P61088; TR-FRET; inhibition, % at 20 µM; hit rate 0.47% among 330,000; in the data active = inhibition above about 45%, passing the limit was not always enough
CHOP UPR activ: activators of apoptotic arm of unfolded protein response (CHOP) | CHO-CHOP luciferase reporter, UPR activation, luminescence; percent of tunicamycin response over DMSO baseline | activation, % at 10 µM | hit rate 0.34% among 330,000 | AID 449763;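 active = at 10 µM dose, activation of 40% or more, normalized to positive control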;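 also: 100% = tunicamycin at 10 µg/mL and 0% = DMSO alone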
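Dosing – one dose, 10 µM in 0.5% DMSO · System – CHO-CHOP cells, stable luciferase reporter of PERK-eIF2a-CHOP signalling · Input – 500 cells/well · Control set – tunicamycin 10 µg/mL final as positive, DMSO-only wells as negative · Timing – 6 h compound treatment, 37 °C · Measure – % activation vs tunicamycin · Technique – luminescence read with Steady-Glo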
XBP1 UPR activ: activators of adaptive arm of unfolded protein response (XBP1); CHO-XBP1 luciferase reporter, IRE1-XBP1 UPR activation, luminescence; percent of tunicamycin response, DMSO as zero; activation, % at 20 µM; hit rate 0.33% among 330,000; AID 463104;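 active = versus positive control, 20 µM dose yields 30% or more activation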;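 also: 100% = tunicamycin at 10 µg/mL and 0% = DMSO only wells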
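Material: CHO-XBP1 cells stably carrying IRE1-XBP1-driven luciferase reporter | Medium: F12 with 10% serum | Compound dosing: 20 µM single concentration, DMSO 1% | Incubation: Overnight seeding at 37 °C, 6 h compound treatment at 37 °C | Detection: Steady-Glo luminescence read | Read-out basis: % activation of reporter signal versus tunicamycin and DMSO controls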
Apaf1 inhib: blocks human Apaf-1 apoptosome activity. O14727. reconstituted apoptosome caspase-3 activity, DEVD-Rh110 fluorescence. inhibition, % at 20 µM. hit rate 0.71% among 330,000. AID 489030; active = inhibition of at least 40% at 20 µM;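 also: plate controls were DMSO wells for no effect and DEVD-CHO caspase inhibitor wells for full effect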
Target sequence (O14727 whole entry, looked up): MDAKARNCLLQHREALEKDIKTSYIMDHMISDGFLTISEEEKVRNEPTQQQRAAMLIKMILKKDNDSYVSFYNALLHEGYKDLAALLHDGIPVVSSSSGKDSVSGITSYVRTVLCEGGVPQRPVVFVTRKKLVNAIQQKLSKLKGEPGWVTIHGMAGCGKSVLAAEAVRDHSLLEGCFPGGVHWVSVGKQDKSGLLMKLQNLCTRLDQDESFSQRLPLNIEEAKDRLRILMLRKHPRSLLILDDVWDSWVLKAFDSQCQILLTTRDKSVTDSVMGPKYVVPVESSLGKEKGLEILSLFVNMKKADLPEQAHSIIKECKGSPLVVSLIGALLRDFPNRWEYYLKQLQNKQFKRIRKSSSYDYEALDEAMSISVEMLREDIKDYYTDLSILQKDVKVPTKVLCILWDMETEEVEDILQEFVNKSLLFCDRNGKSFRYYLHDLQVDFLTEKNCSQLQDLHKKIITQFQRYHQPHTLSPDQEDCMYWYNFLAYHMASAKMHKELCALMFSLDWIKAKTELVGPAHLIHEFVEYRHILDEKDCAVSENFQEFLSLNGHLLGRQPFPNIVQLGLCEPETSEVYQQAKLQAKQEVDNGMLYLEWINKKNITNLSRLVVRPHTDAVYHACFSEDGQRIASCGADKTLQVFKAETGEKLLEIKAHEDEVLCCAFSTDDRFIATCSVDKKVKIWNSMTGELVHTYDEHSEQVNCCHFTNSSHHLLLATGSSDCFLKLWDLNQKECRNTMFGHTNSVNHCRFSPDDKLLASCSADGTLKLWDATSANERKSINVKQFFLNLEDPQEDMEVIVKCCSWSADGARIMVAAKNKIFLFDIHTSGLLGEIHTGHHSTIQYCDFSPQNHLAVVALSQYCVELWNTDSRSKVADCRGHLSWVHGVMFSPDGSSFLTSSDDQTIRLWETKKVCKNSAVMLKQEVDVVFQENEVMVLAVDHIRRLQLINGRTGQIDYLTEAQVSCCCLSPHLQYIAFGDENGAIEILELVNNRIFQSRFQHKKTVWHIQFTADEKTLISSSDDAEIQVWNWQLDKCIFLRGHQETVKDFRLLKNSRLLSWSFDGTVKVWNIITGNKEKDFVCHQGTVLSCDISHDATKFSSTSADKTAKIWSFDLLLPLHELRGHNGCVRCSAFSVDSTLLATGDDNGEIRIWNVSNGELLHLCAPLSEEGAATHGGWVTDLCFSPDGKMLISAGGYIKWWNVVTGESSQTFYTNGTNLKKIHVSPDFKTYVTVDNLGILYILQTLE
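Material: reconstituted apoptosome with Apaf-1, cytochrome c, caspase-9, procaspase-3, dATP. Technique: Rh110 fluorescence intensity. Buffer or medium: pH 7.5 Hepes buffer with CHAPS, BSA, DTT. Times: 30 min plus 50 min, RT.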
Mdm2 MdmX PPI: inhibitors of human Mdm2/MdmX interaction; SaOS-2 split-luciferase Mdm2/MdmX complementation, luminescence; hit rate 3% among 330,000; inhibition, % at 8 µM; O15151+Q00987;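 active = inhibition of at least 50% at 8 µM in the primary screen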
UPR XBP1 confirm: confirmation of adaptive unfolded protein response (XBP1) activators | hit rate 63% among 1,000 | activation, % at 20 µM | CHO-XBP1 IRE1-XBP1 luciferase reporter, luminescence | AID 485299 | shares compounds with XBP1 UPR activ;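 active = reporter signal at least 30% of the positive control's activation in two or more of four replicate wells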;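 also: plate controls were DMSO negative control for no effect and tunicamycin 10 µg/mL positive control for full effect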
An asterisk follows results filed as active; / = no result shown. Shown are actives, neighbours in structure and some others; about 4.1% of the full set was active somewhere.

SMILES	UBC13 inh	CHOP UPR activ	XBP1 UPR activ	Apaf1 inhib	Mdm2 MdmX PPI	UPR XBP1 confirm
CC1=Nc2cc(C(=O)NCCCOC(C)C)ccc2Sc2ccccc21	13	-1	1	-8	49	/
COc1ccc(-c2nc3ccccc3nc2-c2ccc(OC)c(OC)c2)cc1OC	14	0	1	12	6	/
CCOC(=O)c1c(NC(=O)c2cc3n(n2)C(C(F)(F)F)CC(c2cccs2)N3)sc(C)c1C (stereo unspecified)	8	33	33*	-5	17	206*
CCOC(=O)c1nnc(-c2ccccc2)nc1Sc1c(Cl)cccc1Cl	-14	26	47*	12	34	97*
COc1ccc(NC(=O)c2[nH]c(C)c(C(C)=O)c2C)cc1S(=O)(=O)N1CCOCC1	1	1	3	3	28	/
O=C(N=Nc1c(O)n(C2OC(=O)c3ccccc32)c2ccccc12)c1ccc(O)cc1 (stereo unspecified)	-14	2	105*	2	-10	11
CC12CCC(C/C1=N/OC(=O)c1cccc([N+](=O)[O-])c1)C2(C)C (stereo unspecified)	2	0	1	14	14	/
COc1ccccc1NCC(O)Cn1c2ccccc2c2ccccc21 (stereo unspecified)	8	-1	0	7	24	/
O=C1NC(=S)N/C1=C/c1ccc2ccccc2c1	-26	2	4	6	-7	/
Cc1cc(C(=O)NNC(=O)c2ccccc2[N+](=O)[O-])c(C)o1	-10	2	59*	1	-15	2
CCc1nc(C)cn1S(=O)(=O)c1ccc([N+](=O)[O-])cc1	-1	0	0	8	15	/
O=C(Nc1ccncc1)Nc1cccc(C(F)(F)F)c1	14	0	-4	18	48	/
CCC(=O)NC(c1ccco1)c1cc(Cl)c2ccccc2c1O (stereo unspecified)	35	0	-1	5	-24	/
Nc1nc(Nc2ccccc2)nc(NC2CCCCC2)c1[N+](=O)[O-]	4	3	43*	30	27	35*
CC(=O)c1cccc(Nc2nc(-c3cccc([N+](=O)[O-])c3)cs2)c1	-19	5	43*	6	-53	32*
COc1ccc(-c2cc(N)n(S(=O)(=O)c3ccc(C)cc3)n2)c(OC)c1	-2	1	-3	6	-6	/
COC(=O)c1cc([N+](=O)[O-])c(-n2ccnc2)c([N+](=O)[O-])c1	-13	7	91*	-6	-2	187*
CCCN1C(=O)/C(=C\C=C2/Sc3ccccc3N2CCO)SC1=S	-93	7	22	6	25	/
CCOC(=O)c1nnc(-c2ccc(C)cc2)nc1Sc1ccc(Cl)cc1	-1	22	47*	-13	35	19
Cc1nnc(NC(=O)C2CC(=O)N(C(C)c3ccccc3)C2)s1 (stereo unspecified)	9	1	0	-12	-27	/
COc1ccc(-c2cc(C(F)(F)F)nc(SCC(=O)Nc3ccc4c(c3)OCO4)n2)cc1	-2	0	55*	23	44	0
Cc1ccc(C)c(S(=O)(=O)NCC(=O)Nc2sc3c(c2C(N)=O)CCC(C)C3)c1 (stereo unspecified)	6	9	32*	4	20	24
Cc1cc(NC(=O)CCN2CCC(C)CC2)ccc1Br	6	-1	-2	-7	1	/
COc1c(Cl)cc(Cl)cc1/C=N/NC(=O)c1nnn(-c2nonc2N)c1CN1CCC(C)CC1	-7	7	68*	1	34	91*
COc1ccc(C(=S)N2CCN(c3ccccc3C)CC2)cc1	0	1	-3	15	-14	/
SMILES	UBC13 inh	CHOP UPR activ	XBP1 UPR activ	Apaf1 inhib	Mdm2 MdmX PPI	UPR XBP1 confirm
CC(C)C(OC(=O)c1cccc(S(=O)(=O)NCC(F)(F)F)c1)C(=O)NC(N)=O (stereo unspecified)	6	0	-2	-1	-6	/
COc1cc(/C=N/NC(=O)NC23CC4CC(CC(C4)C2)C3)ccc1OCC(N)=O	5	2	38*	6	36	11
Cc1c(O)nc(SCC(=O)Nc2ccc3c4c(cccc24)CC3)n(-c2ccc(F)cc2)c1=O	0	-3	-3	4	5	/
COCc1cc(C)nc(SCC(=O)c2ccc(O)c(O)c2)c1C#N	-12	16	41*	0	8	43*
Cc1ccccc1C(=O)O/N=C(\N)c1cccc([N+](=O)[O-])c1	1	2	-1	-2	26	/
Cc1ccccc1OCCOC(=O)c1cc(S(=O)(=O)N2CCCCC2)ccc1N1CCOCC1	7	6	1	31	5	/
CCS(=O)(=O)c1ccc2c(c1)N(S(C)(=O)=O)CC(C(=O)NC1CC1)O2 (stereo unspecified)	-1	0	0	2	7	/
O=C(C[n+]1ccc(-c2cc(C(=O)Nc3cccc(C(F)(F)F)c3)c3ccccc3n2)cc1)c1cccc([N+](=O)[O-])c1	-89	11	106*	10	34	91*
CC(=O)c1c(C)n(C)c2ccc(OC(=O)c3ccc([N+](=O)[O-])cc3)cc12	-8	-1	2	5	-22	/
Cc1csc2nc(CNC(=O)C3CC=CCC3C(=O)O)cn12 (stereo unspecified)	5	0	-3	-2	8	/
N=c1n(CC(=O)c2ccc([N+](=O)[O-])cc2)c2ccccc2n1Cc1ccc(Cl)cc1	26	35	165*	-2	40	59*
O=C(Cn1nc(C(=O)O)c2ccccc2c1=O)Nc1cccc(S(=O)(=O)N2CCCC2)c1	-5	2	-4	9	10	/
N=c1n(CC(=O)c2ccc([N+](=O)[O-])cc2)c2ccccc2n1Cc1ccccc1	6	9	140*	-11	48	24
CCCCCC1CCC(c2ccc(/C(N)=N/O)cc2)CC1 (stereo unspecified)	3	2	32*	-8	25	3
CCOc1ccc(NC(=S)NC(=O)/C=C/c2ccc(C)cc2)c([N+](=O)[O-])c1	-1	34	213*	0	37	144*
O=C(NCC1OCCc2ccccc21)c1ccc(NC(=O)c2ccc(Cl)cc2)cc1 (stereo unspecified)	-1	2	38*	3	47	25
CN(C)CCCN(C(=O)COc1ccccc1)c1nc2cc3c(cc2s1)OCCO3	20	1	-2	1	23	/
CC1C/C(=N/Nc2nc3ccccc3[nH]2)CC(C)(C)C1 (stereo unspecified)	-5	3	34*	-8	0	31*
